Data taken from ChEMBL document CHEMBL3352597, “Heck products of parthenolide and melampomagnolide-B as anticancer modulators that modify cell cycle progression” (Eur J Med Chem, 2014).
Active and inactive are the calls of the source. The rule behind the calls is not given here.

Experiments:
Assay type in all cases: functional
[1] = Anticancer activity against human UACC62 cells
Procedure, shortened: (§1)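 NCI 60 human tumour cell line screen. A single-concentration pre-screen was run at 10^-5 M. Compounds selected from it were then tested at five concentrations, 10^-4 to 10^-8 M. Dose-response curves plotted cytotoxic effect against log10 of the drug concentration for each cell line. GI50 is the molar concentration giving 50% growth inhibition, and LC50 the concentration killing 50% of cells.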

[2] = tested on: M14; experiment: Anticancer activity against human M14 cells
Procedure, shortened: (§2)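 NCI 60 human cancer cell line panel, multiple-dose testing at five concentrations (10^-4, 10^-5, 10^-6, 10^-7 and 10^-8 M). Dose-response curves plot cytotoxic effect against log10 of drug concentration for each cell line. GI50 is the molar concentration giving 50% growth inhibition; LC50 is the concentration killing 50% of cells.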

[3] = Anticancer activity against human OVCAR8 cells; procedure, shortened: as §2
[4] = Anticancer activity against human BT549 cells; procedure, shortened: as §2
[5] = tested on: MDA-MB-231; experiment: Anticancer activity against human MDA-MB-231 cells; procedure, shortened: as §2
[6] = Anticancer activity against human SF295 cells; procedure, shortened: as §2
[7] = tested on: NCI-H460; experiment: Anticancer activity against human NCI-H460 cells; procedure, shortened: as §2
[8] = tested on: SF-268; experiment: Anticancer activity against human SF268 cells; procedure, shortened: as §2
[9] = tested on: IGROV-1; experiment: Anticancer activity against human IGROV1 cells; procedure, shortened: as §2
[10] = tested on: NCI-H522; experiment: Anticancer activity against human NCI-H522 cells; procedure, shortened: as §2
[11] = tested on: KM12; experiment: Anticancer activity against human KM12 cells; procedure, shortened: as §2
[12] = tested on: NCI-H23; experiment: Anticancer activity against human NCI-H23 cells; procedure, shortened: as §2
[13] = tested on: NCI-H226; experiment: Anticancer activity against human NCI-H226 cells; procedure, shortened: as §2
[14] = Anticancer activity against human HCT15 cells; procedure, shortened: as §2
[15] = Anticancer activity against human RPMI8226 cells; procedure, shortened: as §2
[16] = tested on: K562; experiment: Anticancer activity against human K562 cells; procedure, shortened: as §2
[17] = tested on: MDA-MB-468; experiment: Anticancer activity against human MDA-MB-468 cells; procedure, shortened: as §2
[18] = Anticancer activity against human RXF393 cells; procedure, shortened: as §2
[19] = Anticancer activity against human COLO205 cells; procedure, shortened: as §2
[20] = tested on: Malme-3M; experiment: Anticancer activity against human MALME-3M cells; procedure, shortened: as §2
[21] = tested on: A549; experiment: Anticancer activity against human A549 cells; procedure, shortened: as §2
[22] = tested on: SNB-75; experiment: Anticancer activity against human SNB75 cells; procedure, shortened: as §1
[23] = Anticancer activity against human NCI-ADR-RES cells; procedure, shortened: as §2
[24] = Anticancer activity against human UACC257 cells; procedure, shortened: as §1
[25] = Anticancer activity against human SKOV3 cells; procedure, shortened: as §2
[26] = tested on: NCI-H322M; experiment: Anticancer activity against human NCI-H322M cells after 48 hrs; procedure, shortened: as §2
[27] = Anticancer activity against human UO31 cells; procedure, shortened: as §1
[28] = tested on: SK-MEL-28; experiment: Anticancer activity against human SK-MEL-28 cells; procedure, shortened: as §2
[29] = Anticancer activity against human OVCAR5 cells; procedure, shortened: as §2
[30] = tested on: MDA-MB-435; experiment: Anticancer activity against human MDA-MB-435 cells; procedure, shortened: as §2
[31] = tested on: SNB-19; experiment: Anticancer activity against human SNB19 cells; procedure, shortened: as §2
[32] = tested on: MCF7; experiment: Anticancer activity against human MCF7 cells; procedure, shortened: as §2
[33] = tested on: TK-10; experiment: Anticancer activity against human TK10 cells; procedure, shortened: as §1
[34] = Anticancer activity against human HCC2998 cells; procedure, shortened: as §2
[35] = Anticancer activity against human SF539 cells; procedure, shortened: as §2
[36] = tested on: DU-145; experiment: Anticancer activity against human DU145 cells after 48 hrs; details: DU-145, 48 h; procedure, shortened: as §2
[37] = Anticancer activity against human MOLT4 cells; procedure, shortened: as §2
[38] = Anticancer activity against human HCT116 cells; procedure, shortened: as §2
[39] = tested on: 786-0; experiment: Anticancer activity against human 786-0 cells; procedure, shortened: as §2
[40] = tested on: HOP-62; experiment: Anticancer activity against human HOP62 cells; procedure, shortened: as §2
[41] = Anticancer activity against human PC3 cells; procedure, shortened: as §2
[42] = tested on: CAKI-1; experiment: Anticancer activity against human CAKI-1 cells; procedure, shortened: as §2
[43] = tested on: SK-MEL-5; experiment: Anticancer activity against human SK-MEL-5 cells; procedure, shortened: as §2
[44] = tested on: ACHN; experiment: Anticancer activity against human ACHN cells; procedure, shortened: as §2
[45] = Anticancer activity against human Hs 578T cells; procedure, shortened: as §2
[46] = tested on: U-251; experiment: Anticancer activity against human U251 cells; procedure, shortened: as §1
[47] = tested on: SW-620; experiment: Anticancer activity against human SW620 cells; procedure, shortened: as §1
[48] = tested on: SN12C; experiment: Anticancer activity against human SN12C cells; procedure, shortened: as §2
[49] = tested on: SR; experiment: Anticancer activity against human SR cells; procedure, shortened: as §1
[50] = tested on: HT-29; experiment: Anticancer activity against human HT-29 cells; procedure, shortened: as §2
[51] = tested on: SK-MEL-2; experiment: Anticancer activity against human SK-MEL-2 cells; procedure, shortened: as §2
[52] = tested on: HL-60(TB); experiment: Anticancer activity against human HL-60(TB) cells; procedure, shortened: as §2
[53] = read-out: LC50 (the source's name)

SMILES: C/C1=C\CC[C@@]2(C)O[C@@H]2[C@H]2OC(=O)/C(=C/c3ccsc3)[C@@H]2CC1
- GI50 ([1]; UACC-62): 13.8 µM
- CC50 ([1]; UACC-62, read-out: LC50 (the source's name)): 76.6 µM
- GI50 [2]: 20.5 µM
- CC50 [2, 53]: > 100 µM
- GI50 ([3]; OVCAR-8): 26.9 µM
- CC50 ([3]; OVCAR-8, read-out: LC50 (the source's name)): > 100 µM
- GI50 ([4]; BT-549): 20.1 µM
- CC50 ([4]; BT-549, read-out: LC50 (the source's name)): 88.2 µM
- GI50 [5]: 16 µM
- LC50 (concentration killing 50% of cells) [5]: 81.8 µM
- GI50 ([6]; SF-295): 28.5 µM
- CC50 ([6]; SF-295, read-out: LC50 (the source's name)): > 100 µM
- GI50 [7]: 29.3 µM
- CC50 [7, 53]: > 100 µM
- GI50 [8]: 21.3 µM
- CC50 [8, 53]: > 100 µM
- GI50 [9]: 27.9 µM
- CC50 [9, 53]: > 100 µM
- GI50 [10]: 5.44 µM
- CC50 [10, 53]: 59.7 µM
- GI50 [11]: 20.4 µM
- CC50 [11, 53]: 86.7 µM
- GI50 [12]: 23 µM
- CC50 [12, 53]: > 100 µM
- GI50 [13]: 30.2 µM
- CC50 [13, 53]: > 100 µM
- GI50 ([14]; HCT-15): 22.6 µM
- CC50 ([14]; HCT-15, read-out: LC50 (the source's name)): > 100 µM
- GI50 ([15]; RPMI-8226): 19.7 µM
- CC50 ([15]; RPMI-8226, read-out: LC50 (the source's name)): > 100 µM
- GI50 [16]: 25.2 µM
- CC50 [16, 53]: > 100 µM
- GI50 [17]: 17.7 µM
- LC50 (concentration killing 50% of cells) [17]: > 100 µM
- GI50 ([18]; RXF 393): 18.1 µM
- CC50 ([18]; RXF 393, read-out: LC50 (the source's name)): > 100 µM
- GI50 ([19]; COLO 205): 22.6 µM
- CC50 ([19]; COLO 205, read-out: LC50 (the source's name)): 90.9 µM
- GI50 [20]: 22.5 µM
- CC50 [20, 53]: > 100 µM
- GI50 [21]: 29.8 µM
- CC50 [21, 53]: > 100 µM
- GI50 [22]: 21.5 µM
- CC50 [22, 53]: > 100 µM
- GI50 [23]: 23.6 µM
- CC50 [23, 53]: > 100 µM
- GI50 ([24]; UACC-257): 16.6 µM
- CC50 ([24]; UACC-257, read-out: LC50 (the source's name)): > 100 µM
- GI50 ([25]; SK-OV-3): 44.9 µM
- CC50 ([25]; SK-OV-3, read-out: LC50 (the source's name)): > 100 µM
- GI50 [26]: 44.7 µM
- CC50 [26, 53]: > 100 µM
- GI50 ([27]; UO-31): 27.3 µM
- CC50 ([27]; UO-31, read-out: LC50 (the source's name)): > 100 µM
- GI50 [28]: 29.4 µM
- CC50 [28, 53]: > 100 µM
- GI50 ([29]; OVCAR-5): 48.1 µM
- CC50 ([29]; OVCAR-5, read-out: LC50 (the source's name)): > 100 µM
- GI50 [30]: 18.3 µM
- CC50 [30, 53]: > 100 µM
- GI50 [31]: 47.6 µM
- CC50 [31, 53]: > 100 µM
- GI50 [32]: 20 µM
- CC50 [32, 53]: > 100 µM
- GI50 [33]: 34.7 µM
- CC50 [33, 53]: > 100 µM
- GI50 ([34]; HCC 2998): 33.8 µM
- CC50 ([34]; HCC 2998, read-out: LC50 (the source's name)): > 100 µM
- GI50 ([35]; SF-539): 16.1 µM
- CC50 ([35]; SF-539, read-out: LC50 (the source's name)): 62.2 µM
- GI50 [36]: 25.7 µM
- CC50 [36, 53]: > 100 µM
- GI50 ([37]; MOLT-4): 25.7 µM
- CC50 ([37]; MOLT-4, read-out: LC50 (the source's name)): > 100 µM
- GI50 ([38]; HCT-116): 28.3 µM
- CC50 ([38]; HCT-116, read-out: LC50 (the source's name)): > 100 µM
- GI50 [39]: 35.7 µM
- CC50 [39, 53]: > 100 µM
- GI50 [40]: 35.8 µM
- CC50 [40, 53]: > 100 µM
- GI50 ([41]; PC-3): 22.7 µM
- CC50 ([41]; PC-3, read-out: LC50 (the source's name)): > 100 µM
- GI50 [42]: 30.9 µM
- CC50 [42, 53]: > 100 µM
- GI50 [43]: 16.3 µM
- LC50 [43]: 60.4 µM
- GI50 [44]: 32.8 µM
- CC50 [44, 53]: > 100 µM
- GI50 [45]: 21.5 µM
- CC50 [45, 53]: > 100 µM
- GI50 [46]: 21.7 µM
- CC50 [46, 53]: > 100 µM
- GI50 [47]: 22.9 µM
- CC50 [47, 53]: > 100 µM
- GI50 [48]: 25.8 µM
- CC50 [48, 53]: > 100 µM
- GI50 [49]: 20.7 µM
- CC50 [49, 53]: > 100 µM
- GI50 [50]: 27 µM
- CC50 [50, 53]: > 100 µM
- GI50 [51]: inactive
- LC50 [51]: inactive
- GI50 [52]: 21.7 µM
- CC50 [52, 53]: 99.9 µM
